Results: ChEMBL document CHEMBL1773052, “3-Trifluoromethylquinoxaline N,N'-dioxides as anti-trypanosomatid agents. Identification of optimal anti-T. cruzi agents and mechanism of action studies” (J Med Chem, 2011)
Values belong to the compound of their own block, whether it stands above or below them.

Legend:
Trypanosoma cruzi [1] = assay: Antitrypanosomal activity against Trypanosoma cruzi Tulahuen 2 epimastigotes assessed as growth inhibition after 5 days; format: functional; settings: Tulahuen 2, 120 h, read-out: ID50
In short: (§1)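 Epimastigotes grown axenically at 28 °C in BHI-tryptose + 5% FBS; a 10-day stationary culture was inoculated to 1 × 10⁶ cells/mL. Drug added from DMSO stock, final DMSO ≤0.4%, vehicle control. A600 read daily. PGI on day 5 corrects for day-0 absorbance, relative to control. […] Three independent experiments.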

Trypanosoma cruzi [2] = assay: Antitrypanosomal activity against Trypanosoma cruzi Tulahuen 2 epimastigotes assessed as growth inhibition at 25 uM after 5 days relative to control; format: functional; settings: Tulahuen 2, 120 h, read-out: GI; in short: as §1

- IC50 (Trypanosoma cruzi [1]): 0.78 µM
Structure (SMILES): CCC(=O)c1c(C(F)(F)F)[n+]([O-])c2cc(Cl)c(Cl)cc2[n+]1[O-]
- inhibition of growth at 25 µM (Trypanosoma cruzi [2]): 100%

Structure (SMILES): Cc1c(C(=O)c2ccccc2)[n+]([O-])c2ccc(Cl)cc2[n+]1[O-]
- inhibition of growth at 25 µM (Trypanosoma cruzi [2]): 33%

- IC50 (Trypanosoma cruzi [1]): 2.5 µM
Structure (SMILES): O=C(c1ccco1)c1c(C(F)(F)F)[n+]([O-])c2cc(F)c(F)cc2[n+]1[O-]
- inhibition of growth at 25 µM (Trypanosoma cruzi [2]): 100%

- IC50 (Trypanosoma cruzi [1]): 18.4 µM
Structure (SMILES): CC(=O)c1c(C)[n+]([O-])c2cc(Cl)c(Cl)cc2[n+]1[O-]
- inhibition of growth at 25 µM (Trypanosoma cruzi [2]): 60%

Structure (SMILES): Cc1ccc2c(c1)[n+]([O-])c(C)c(C(=O)c1ccccc1)[n+]2[O-]
- inhibition of growth at 25 µM (Trypanosoma cruzi [2]): 8%

- IC50 (Trypanosoma cruzi [1]): 5 µM
Structure (SMILES): O=C(c1ccco1)c1c(C(F)(F)F)[n+]([O-])c2cc(C(F)(F)F)ccc2[n+]1[O-]
- inhibition of growth at 25 µM (Trypanosoma cruzi [2]): 100%

- IC50 (Trypanosoma cruzi [1]): 2.4 µM
Structure (SMILES): O=C(c1ccccc1)c1c(C(F)(F)F)[n+]([O-])c2cc(Cl)c(Cl)cc2[n+]1[O-]
- inhibition of growth at 25 µM (Trypanosoma cruzi [2]): 100%

Structure (SMILES): CC(=O)c1c(C)[n+]([O-])c2cc(C)c(C)cc2[n+]1[O-]
- inhibition of growth at 25 µM (Trypanosoma cruzi [2]): 2%

- IC50 (Trypanosoma cruzi [1]): 6.4 µM
Structure (SMILES): O=C(c1ccccc1)c1c(C(F)F)[n+]([O-])c2cc(Cl)ccc2[n+]1[O-]
- inhibition of growth at 25 µM (Trypanosoma cruzi [2]): 100%

Structure (SMILES): Cc1c(C(=O)c2ccccc2)[n+]([O-])c2ccccc2[n+]1[O-]
- inhibition of growth at 25 µM (Trypanosoma cruzi [2]): 19%

Structure (SMILES): CCOC(=O)c1c(C)[n+]([O-])c2cc(Cl)c(Cl)cc2[n+]1[O-]
- inhibition of growth at 25 µM (Trypanosoma cruzi [2]): 32%

Structure (SMILES): COc1ccc2c(c1)[n+]([O-])c(C)c(C(=O)c1ccccc1)[n+]2[O-]
- inhibition of growth at 25 µM (Trypanosoma cruzi [2]): 9%

Structure (SMILES): O=C(c1ccccc1)c1c(C(F)F)[n+]([O-])c2ccccc2[n+]1[O-]
- inhibition of growth at 25 µM (Trypanosoma cruzi [2]): 35.8%

Structure (SMILES): CCOC(=O)c1c(-c2ccccc2)[n+]([O-])c2cc(C)c(C)cc2[n+]1[O-]
- inhibition of growth at 25 µM (Trypanosoma cruzi [2]): 0%

Structure (SMILES): COC(=O)c1c(C)[n+]([O-])c2cc(Cl)c(Cl)cc2[n+]1[O-]
- inhibition of growth at 25 µM (Trypanosoma cruzi [2]): 66%

Structure (SMILES): CCOC(=O)c1c(-c2ccccc2)[n+]([O-])c2ccccc2[n+]1[O-]
- inhibition of growth at 25 µM (Trypanosoma cruzi [2]): 29%

Structure (SMILES): Cc1ccccc1NC(=O)c1c(C)[n+]([O-])c2ccccc2[n+]1[O-]
- inhibition of growth at 25 µM (Trypanosoma cruzi [2]): 21%

Structure (SMILES): Cc1c(Cc2ccccc2)[n+]([O-])c2cc(Cl)c(Cl)cc2[n+]1[O-]
- inhibition of growth at 25 µM (Trypanosoma cruzi [2]): 24%

Structure (SMILES): Cc1cc2c(cc1C)[n+]([O-])c(C(=O)Nc1ccccc1)c(C)[n+]2[O-]
- inhibition of growth at 25 µM (Trypanosoma cruzi [2]): 16%

Structure (SMILES): CCOC(=O)c1c(-c2ccccc2)[n+]([O-])c2cc(C)ccc2[n+]1[O-]
- inhibition of growth at 25 µM (Trypanosoma cruzi [2]): 13%

Structure (SMILES): Cc1cc2c(cc1C)[n+]([O-])c(C(=O)Nc1ccccc1C)c(C)[n+]2[O-]
- inhibition of growth at 25 µM (Trypanosoma cruzi [2]): 12%

Structure (SMILES): Cc1c(Cc2ccccc2)[n+]([O-])c2ccccc2[n+]1[O-]
- inhibition of growth at 25 µM (Trypanosoma cruzi [2]): 0%

Structure (SMILES): COC(=O)c1c(C)[n+]([O-])c2cc(C)c(C)cc2[n+]1[O-]
- inhibition of growth at 25 µM (Trypanosoma cruzi [2]): 10%

Structure (SMILES): O=C(c1ccccc1)c1nc2ccccc2nc1C(F)(F)F
- inhibition of growth at 25 µM (Trypanosoma cruzi [2]): 49%

Structure (SMILES): CCOC(=O)c1c(C)[n+]([O-])c2cc(C)c(C)cc2[n+]1[O-]
- inhibition of growth at 25 µM (Trypanosoma cruzi [2]): 1%

Structure (SMILES): CCOC(=O)c1c(-c2ccccc2)[n+]([O-])c2cc(OC)ccc2[n+]1[O-]
- inhibition of growth at 25 µM (Trypanosoma cruzi [2]): 0%

Structure (SMILES): Cc1c(Cc2ccccc2)[n+]([O-])c2ccc(Cl)cc2[n+]1[O-]
- inhibition of growth at 25 µM (Trypanosoma cruzi [2]): 0%

Structure (SMILES): Cc1cc2c(cc1C)[n+]([O-])c(C(=O)NC(C)(C)C)c(C)[n+]2[O-]
- inhibition of growth at 25 µM (Trypanosoma cruzi [2]): 0%

Structure (SMILES): Cc1cc2c(cc1C)[n+]([O-])c(C(=O)c1ccccc1)c(C)[n+]2[O-]
- inhibition of growth at 25 µM (Trypanosoma cruzi [2]): 3%

Structure (SMILES): CC(C)(C)C(=O)c1nc2ccccc2nc1C(F)(F)F
- inhibition of growth at 25 µM (Trypanosoma cruzi [2]): 43%

Structure (SMILES): Cc1cc2c(cc1C)[n+]([O-])c(Cc1ccccc1)c(C)[n+]2[O-]
- inhibition of growth at 25 µM (Trypanosoma cruzi [2]): 0%

Structure (SMILES): Cc1c(C(=O)NC(C)(C)C)[n+]([O-])c2cc(Cl)c(Cl)cc2[n+]1[O-]
- inhibition of growth at 25 µM (Trypanosoma cruzi [2]): 28%

Structure (SMILES): Cc1c(C(=O)Nc2ccccc2)[n+]([O-])c2cc(Cl)c(Cl)cc2[n+]1[O-]
- inhibition of growth at 25 µM (Trypanosoma cruzi [2]): 61%

Structure (SMILES): Cc1ccccc1NC(=O)c1c(C)[n+]([O-])c2cc(Cl)c(Cl)cc2[n+]1[O-]
- inhibition of growth at 25 µM (Trypanosoma cruzi [2]): 49%

Structure (SMILES): CC(=O)c1c(C)[n+]([O-])c2ccccc2[n+]1[O-] [MEQUINDOX]
- inhibition of growth at 25 µM (Trypanosoma cruzi [2]): 29%
